Laboratory results published in ChEMBL document CHEMBL1649560, “Beta-lactamase-mediated beta-lactam resistance in Campylobacter species: prevalence of Cj0299 (bla OXA-61) and evidence for a novel beta-Lactamase in C. jejuni” (2009).
≈ marks a conversion by molar mass, not a printed value.

Legend:
Assay type in all cases: functional
Campylobacter coli [1] = test: Antibacterial activity against Campylobacter coli assessed as resistant isolates by NCCLS agar doubling dilution method
Summary of the method: (§1)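 MICs by agar doubling dilution following the NCCLS (CLSI) Campylobacter Working Group procedure, with C. jejuni NCTC 11168 and C. coli NCTC 11366 as controls. Isolates came from UK chicken flocks, 2000–2006. Isolates were designated resistant at an ampicillin cutoff of 8 μg/ml. Enterobacteriaceae guidelines (BSAC, CLSI) were used as reference for the other agents.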

Campylobacter jejuni [2] = test: Antibacterial activity against Campylobacter jejuni assessed as resistant isolates by NCCLS agar doubling dilution method; summary of the method: as §1
Campylobacter jejuni [3] = test: Antibacterial activity against Campylobacter jejuni by NCCLS agar doubling dilution method
Summary of the method: (§2)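 MICs by agar doubling dilution following the NCCLS (CLSI) Campylobacter Working Group procedure, applied to ampicillin- and amoxicillin-resistant isolates from UK chicken flocks (2000–2006). C. jejuni NCTC 11168 and C. coli NCTC 11366 served as control strains. Resistance was called at an ampicillin cutoff of 8 μg/ml. Other agents were judged against Enterobacteriaceae guidelines (BSAC, CLSI).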

Campylobacter coli [4] = test: Antibacterial activity against Campylobacter coli by NCCLS agar doubling dilution method; summary of the method: as §2
Campylobacter jejuni [5] = test: Antibacterial activity against bla gene-positive and nitrocefin reaction-negative beta-lactamase harboring Campylobacter jejuni NCTC 11168 by NCCLS agar doubling dilution method
Summary of the method: (§3)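 MICs of β-lactams by agar doubling dilution following the NCCLS (CLSI) Campylobacter Working Group procedure, with C. jejuni NCTC 11168 and C. coli NCTC 11366 as controls. Isolates were from UK poultry flocks. β-Lactamase status was set by Cj0299 PCR (281-bp amplimer) and by a nitrocefin colour change of sonicated lysate within 5 min, or within 30 min on repeat.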

Campylobacter jejuni [6] = test: Antibacterial activity against Campylobacter jejuni isolate P270 harboring blaOXA-61::cat gene by NCCLS agar doubling dilution method
Campylobacter jejuni [7] = test: Antibacterial activity against bla gene-negative and nitrocefin reaction-negative beta-lactamase harboring Campylobacter jejuni isolate P835 by NCCLS agar doubling dilution method; summary of the method: as §3
Campylobacter jejuni [8] = test: Antibacterial activity against bla gene-negative and nitrocefin reaction-negative beta-lactamase harboring Campylobacter jejuni isolate P850 by NCCLS agar doubling dilution method; summary of the method: as §3
Campylobacter jejuni [9] = test: Antibacterial activity against bla gene-negative and nitrocefin reaction-negative beta-lactamase harboring Campylobacter jejuni isolate P1962 by NCCLS agar doubling dilution method; summary of the method: as §3
Campylobacter jejuni [10] = test: Antibacterial activity against bla gene-positive and nitrocefin reaction-positive beta-lactamase harboring Campylobacter jejuni isolate P285 by NCCLS agar doubling dilution method
Summary of the method: (§4)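 MICs by agar doubling dilution per the NCCLS (now CLSI) Campylobacter Working Group method. Isolates came from UK chicken flocks (feces, ceca or farm environment), 2000–2006. C. jejuni NCTC 11168 and C. coli NCTC 11366 served as control strains. The ampicillin resistance cutoff was 8 μg/ml; BSAC/CLSI Enterobacteriaceae guidelines were used for other agents.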

Campylobacter jejuni [11] = test: Antibacterial activity against bla gene-positive and nitrocefin reaction-positive beta-lactamase harboring Campylobacter jejuni isolate P286 by NCCLS agar doubling dilution method; summary of the method: as §4
Campylobacter jejuni [12] = test: Antibacterial activity against bla gene-positive and nitrocefin reaction-positive beta-lactamase harboring Campylobacter jejuni isolate P305 by NCCLS agar doubling dilution method; summary of the method: as §4
Campylobacter jejuni [13] = test: Antibacterial activity against bla gene-positive and nitrocefin reaction-positive beta-lactamase harboring Campylobacter jejuni isolate P316 by NCCLS agar doubling dilution method; summary of the method: as §4
Campylobacter jejuni [14] = test: Antibacterial activity against bla gene-positive and nitrocefin reaction-positive beta-lactamase harboring Campylobacter jejuni isolate P338 by NCCLS agar doubling dilution method; summary of the method: as §4
Campylobacter jejuni [15] = test: Antibacterial activity against Campylobacter jejuni isolate P338 harboring blaOXA-61::cat gene by NCCLS agar doubling dilution method
Summary of the method: (§5)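 Agar doubling dilution MICs (NCCLS/CLSI Campylobacter Working Group method) against Cj0299-inactivated mutants. Mutants were made by transforming the C. jejuni isolate with pCI and selecting on Mueller-Hinton agar with 10 μg/ml chloramphenicol for 3–5 days. Chromosomal insertion was confirmed by PCR with Cj0299 and cat primers.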

Campylobacter jejuni [16] = test: Antibacterial activity against bla gene-positive and nitrocefin reaction-positive beta-lactamase harboring Campylobacter jejuni isolate P790 by NCCLS agar doubling dilution method; summary of the method: as §4
Campylobacter jejuni [17] = test: Antibacterial activity against bla gene-positive and nitrocefin reaction-positive beta-lactamase harboring Campylobacter jejuni isolate P1093 by NCCLS agar doubling dilution method; summary of the method: as §3
Campylobacter jejuni [18] = test: Antibacterial activity against Campylobacter jejuni isolate P1093 harboring blaOXA-61::cat gene by NCCLS agar doubling dilution method; summary of the method: as §5
Campylobacter jejuni [19] = test: Antibacterial activity against bla gene-positive and nitrocefin reaction-positive beta-lactamase harboring Campylobacter jejuni isolate P1618 by NCCLS agar doubling dilution method; summary of the method: as §3
Campylobacter jejuni [20] = test: Antibacterial activity against bla gene-positive and nitrocefin reaction-positive beta-lactamase harboring Campylobacter jejuni isolate P1650 by NCCLS agar doubling dilution method; summary of the method: as §3
Campylobacter jejuni [21] = test: Antibacterial activity against bla gene-positive and nitrocefin reaction-positive beta-lactamase harboring Campylobacter jejuni isolate P1730 by NCCLS agar doubling dilution method; summary of the method: as §4
Campylobacter jejuni [22] = test: Antibacterial activity against bla gene-positive and nitrocefin reaction-negative beta-lactamase harboring Campylobacter jejuni isolate P1698 by NCCLS agar doubling dilution method; summary of the method: as §3
Campylobacter jejuni [23] = test: Antibacterial activity against bla gene-positive and nitrocefin reaction-negative beta-lactamase harboring Campylobacter jejuni isolate P1699 by NCCLS agar doubling dilution method; summary of the method: as §3
Campylobacter jejuni [24] = test: Antibacterial activity against bla gene-negative and nitrocefin reaction-positive beta-lactamase harboring Campylobacter jejuni isolate P843 by NCCLS agar doubling dilution method; summary of the method: as §3
Campylobacter jejuni [25] = test: Antibacterial activity against bla gene-negative and nitrocefin reaction-positive beta-lactamase harboring Campylobacter jejuni isolate P854 by NCCLS agar doubling dilution method; summary of the method: as §3
Campylobacter coli [26] = test: Antibacterial activity against bla gene-positive and nitrocefin reaction-positive beta-lactamase harboring Campylobacter coli isolate P321 by NCCLS agar doubling dilution method; summary of the method: as §3
Campylobacter coli [27] = test: Antibacterial activity against bla-positive and beta-lactamase-weakly positive Campylobacter coli isolate P1627 by NCCLS agar doubling dilution method; summary of the method: as §4
Campylobacter coli [28] = test: Antibacterial activity against bla gene-positive and nitrocefin reaction-positive beta-lactamase harboring Campylobacter coli isolate P1826 by NCCLS agar doubling dilution method; summary of the method: as §3

`CC1(C)S[C@@H]2[C@H](NC(=O)[C@H](N)c3ccccc3)C(=O)N2[C@H]1C(=O)O` [AMPICILLIN] gave an Activity (Campylobacter coli [1]) of 67.4%, an Activity (Campylobacter jejuni [2]) of 47.5% and an MIC50 (Campylobacter jejuni [3]) of 64 µg/mL (≈ 183 µM). It also gave an MIC90 (Campylobacter jejuni [3]) of 128 µg/mL (≈ 366 µM), an MIC50 (Campylobacter coli [4]) of 64 µg/mL (≈ 183 µM) and an MIC90 (Campylobacter coli [4]) of 128 µg/mL (≈ 366 µM). For the same molecule, the MIC (Campylobacter jejuni [5]) was 4 µg/mL (≈ 11.4 µM), the MIC (Campylobacter jejuni [6]) was 0.5 µg/mL (≈ 1.43 µM) and the MIC (Campylobacter jejuni [7]) was 2 µg/mL (≈ 5.72 µM). For the same molecule, the MIC (Campylobacter jejuni [8]) was 32 µg/mL (≈ 91.6 µM), the MIC (Campylobacter jejuni [9]) was 2 µg/mL (≈ 5.72 µM) and the MIC (Campylobacter jejuni [10]) was 64 µg/mL (≈ 183 µM). The MIC (Campylobacter jejuni [11]) was 64 µg/mL (≈ 183 µM), the MIC (Campylobacter jejuni [12]) was 64 µg/mL (≈ 183 µM) and the MIC (Campylobacter jejuni [13]) was 64 µg/mL (≈ 183 µM). It also gave an MIC (Campylobacter jejuni [14]) of 64 µg/mL (≈ 183 µM), an MIC (Campylobacter jejuni [15]) of 2 µg/mL (≈ 5.72 µM) and an MIC (Campylobacter jejuni [16]) of 64 µg/mL (≈ 183 µM). For the same molecule, the MIC (Campylobacter jejuni [17]) was 128 µg/mL (≈ 366 µM), the MIC (Campylobacter jejuni [18]) was 2 µg/mL (≈ 5.72 µM) and the MIC (Campylobacter jejuni [19]) was 64 µg/mL (≈ 183 µM). For the same molecule, the MIC (Campylobacter jejuni [20]) was 64 µg/mL (≈ 183 µM), the MIC (Campylobacter jejuni [21]) was 64 µg/mL (≈ 183 µM) and the MIC (Campylobacter jejuni [22]) was 128 µg/mL (≈ 366 µM). The MIC (Campylobacter jejuni [23]) was 64 µg/mL (≈ 183 µM), the MIC (Campylobacter jejuni [24]) was 32 µg/mL (≈ 91.6 µM) and the MIC (Campylobacter jejuni [25]) was 128 µg/mL (≈ 366 µM). For the same molecule, the MIC (Campylobacter coli [26]) was 128 µg/mL (≈ 366 µM), the MIC (Campylobacter coli [27]) was 32 µg/mL (≈ 91.6 µM) and the MIC (Campylobacter coli [28]) was 128 µg/mL (≈ 366 µM).
